Tb MetRS inh = blocks T. brucei methionyl-tRNA synthetase activity; purified T. brucei MetRS, ATP depletion, Kinase-Glo luminescence; AID 624268; inhibition, % at 11.9 µM; hit rate 0.4% among 360,000;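 active means inhibition above a per-plate cutoff of the control wells' mean inhibition plus 3 SD, cut at about 5.5% in these data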;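 further: 0% = DMSO wells median and 100% = median of wells with control inhibitor compound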
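assay system = parasite MetRS enzyme | timing = 15 min preincubation, 2 h reaction, all 25 °C | evaluation = percent inhibition relative to median high and low control wells | medium = HEPES buffer containing pyrophosphatase, BSA, spermine, DTT | compound = single dose, 11.9 µM final nominal, 0.9% final DMSO | detection = Kinase-Glo luminescence, ATP depletion format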
UCH37 DUB inh = blocks the human deubiquitinase UCH37 | Q9Y5K5 | purified proteasome/UCH37, Ub-AMC cleavage fluorescence | inhibition, % (concentration not given with the values) | hit rate 0.33% among 330,000 | AID 588478;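 active means mean inhibition over replicate wells above about 20%, limit read from the data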;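 further: 0% = compound-free wells with enzyme and 100% = wells lacking proteasome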
Target sequence (Q9Y5K5 whole entry, looked up): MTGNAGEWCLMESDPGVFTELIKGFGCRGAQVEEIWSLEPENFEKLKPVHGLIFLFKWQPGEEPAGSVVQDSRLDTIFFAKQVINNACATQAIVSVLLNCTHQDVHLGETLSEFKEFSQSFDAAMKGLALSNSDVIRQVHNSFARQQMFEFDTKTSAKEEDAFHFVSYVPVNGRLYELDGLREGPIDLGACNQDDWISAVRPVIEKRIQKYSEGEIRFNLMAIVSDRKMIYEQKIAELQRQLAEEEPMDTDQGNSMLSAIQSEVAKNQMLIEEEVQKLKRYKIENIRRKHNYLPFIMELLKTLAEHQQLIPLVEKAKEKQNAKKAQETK
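Reagent: Ub-AMC substrate; assay system: Proteasome-associated human UCH37 deubiquitinase; controls: no-proteasome and no-compound wells; read-out: % inhibition of Ub-AMC cleavage fluorescence; timing: 30 min preincubation with enzyme, 25 min cleavage at room temperature; signal: AMC fluorescence from Ub-AMC cleavage, excitation 355 nm, emission 460 nm; buffer or medium: Tris-HCl pH 7.4 plus ovalbumin, ATP-MgCl2, DTT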
Rin1 Abl inh = inhibitors of human Rin1-Abl protein interaction; TR-FRET Rin1/Abl binding, biochemical; P00519+Q13671; inhibition, % at 7.35 µM; hit rate 0.4% among 360,000; in the data active means inhibition above about 5%, passing the limit was not always enough
ATG4B inhibitor = blocks human ATG4B protease cleavage of LC3 substrate | Q9Y4P1 | ATG4B cleavage of LC3-PLA2, NBD-HPC fluorescence, 1 h | inhibition, % at 8.33 µM | hit rate 0.51% among 340,000; in the data active means inhibition above about 40%
Target sequence (Q9Y4P1 whole entry, looked up): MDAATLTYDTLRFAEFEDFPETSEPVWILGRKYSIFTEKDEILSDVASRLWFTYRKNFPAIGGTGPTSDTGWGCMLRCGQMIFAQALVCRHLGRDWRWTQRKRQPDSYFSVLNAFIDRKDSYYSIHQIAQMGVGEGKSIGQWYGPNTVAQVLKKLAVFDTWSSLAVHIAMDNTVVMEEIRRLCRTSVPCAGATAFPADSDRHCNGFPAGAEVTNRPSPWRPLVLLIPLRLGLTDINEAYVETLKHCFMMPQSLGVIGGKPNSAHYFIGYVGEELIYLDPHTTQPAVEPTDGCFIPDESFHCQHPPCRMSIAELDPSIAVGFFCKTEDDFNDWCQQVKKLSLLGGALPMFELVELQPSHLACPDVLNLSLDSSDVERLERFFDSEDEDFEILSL
Rin1-Abl confirm = Rin1-Abl interaction inhibition confirmation | TR-FRET Rin1-Abl binding, purified proteins | AID 602124 | inhibition, % at 7.35 µM | shares compounds with Rin1 Abl inh | hit rate 49% among 1,300
GFP quench = GFP fluorescence interference artifact | shares compounds with Rin1 Abl inh | inhibitors/quenchers counterscreen | inhibition, % at 6.75 µM | hit rate 8.5% among 1,300 | AID 602125;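 further: ABL1-eGFP fusion protein alone without its partner RIN1-SBP; 0% = protein with vehicle and 100% = wells lacking protein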
GFP quench dose = quenches GFP in dose response, Rin1-Abl counter-screen; shares compounds with Rin1 Abl inh; GFP fluorescence interference/quenching counterscreen; IC50, µM; 230 tested, under 10 active; AID 602182; call rule not given here;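 further: ABL1-eGFP fusion protein alone without its RIN1 binding partner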
* = called active by the depositor; i = inactive; . = not tested or not shown. Only some compounds are listed: those with a hit (about 1.4% of all), similar ones and a draw of the others. Unless noted, no stated cut-off is given here; in the data, active means inhibition above about 6.5%; inactive means the rest.

SMILES | Tb MetRS inh | UCH37 DUB inh | Rin1 Abl inh | ATG4B inhibitor | Rin1-Abl confirm | GFP quench | others
O=C(CN1C(=O)CSc2cc(S(=O)(=O)N3CCCCCC3)ccc21)NCCc1ccccc1 | -0.8 | 0.3 | 6.1* | -8.7 | -2.2 | -0.4
CCN(CC)S(=O)(=O)c1cccc(C(=O)N/N=C/c2ccc(O)c(O)c2O)c1 | -0.5 | . | 17.9* | 35.5 | 15.3* | 11.1*
O=C(CCC(=O)OCc1ccc(C(=O)Oc2ccc(Cl)cc2)cc1)Nc1ccccc1 | -1.1 | -1.6 | 5.4 | 4.0 | . | .
Cc1[nH]c2ccc3ccccc3c2c(=O)c1C/C=C/Cl | 3.5 | -8.7 | -3.8 | -4.5 | . | .
CCOc1ccc(-c2cn3ccccc3n2)cc1[N+](=O)[O-] | 0.9 | 4.6 | -2.7 | 5.2 | . | .
N#C/C(=C(/O)CSc1ccccn1)c1nc2ccccc2s1 | -0.3 | 16.2 | -2.5 | -6.6 | . | .
O=C(COC(=O)CNC(=O)c1ccccc1)NC1CCCCC1 | -0.3 | 2.5 | -1.0 | 2.0 | . | .
CCN(CC#CCC1(O)c2ccccc2-c2ccccc21)CCO | -0.8 | 1.1 | 2.1 | -9.9 | . | .
C=CCNC(=S)NNc1nc2c(c(=O)[nH]1)C1(CCCC1)Cc1ccccc1-2 | 0.6 | -17.7 | -0.8 | -21.5 | . | .
CSC(=S)NN=C(C)c1cccc(C)n1 | -0.4 | . | 4.4 | -2.0 | . | .
CC1(c2nnc(-c3ccncc3)o2)CC(c2c(Cl)cccc2Cl)=NO1 (stereo not given) | -0.2 | -0.3 | 37.5* | 0.2 | 27.4* | 0.3
OCCNc1ncnc2c1ncn2[C@H]1CN(Cc2ccc(Cl)cc2)C[C@@H](CO)O1 | 0.0 | . | 7.2* | . | 4.9 | -0.4
O=c1[nH]cnc(CN2CCCCC2)c1O | -0.4 | . | 4.4 | -2.5 | . | .
CCOC(=O)Cn1c(C)c(Br)c(COC)c(C#N)c1=O | -0.5 | 0.1 | -0.1 | 7.0 | . | .
CCOc1cc(N2CCOCC2)c(OCC)cc1NC(C)C(=O)N1CCN(CC)CC1 (stereo not given) | 0.7 | 1.8 | 37.9* | -4.6 | 0.9 | -0.2
Oc1ccccc1-c1cc(-c2ccc(F)cc2)n[nH]1 | -0.1 | 0.6 | 1.3 | -11.3 | . | .
COc1cc(NC(C)CCCNC(C)C)c2ncccc2c1OC (stereo not given) | -0.3 | . | 2.9 | -5.7 | . | .
COc1ccc(CNC(=O)CCNC(=O)c2ccc(C(C)(C)C)cc2)cc1OC | -0.4 | 0.7 | 2.8 | -9.0 | . | .
COc1ccc(CCNC(=O)CSc2nc3[nH]ncc3c(=O)n2-c2ccccc2Br)cc1OC | -0.3 | . | 8.2* | -7.5 | 8.6* | -3.6
C/C(=N/NC(=O)c1cc(O)c(O)c(O)c1)c1ccc([N+](=O)[O-])cc1 | 1.2 | . | 40.8* | 1.1 | 45.9* | 20.6*
Nc1cc2nsnc2cc1Br | 12.2* | . | 10.2* | 65.2* | 26.5* | 9.5*
O=C(CSc1ccc(-c2cccs2)nn1)Nc1ccccc1 | -0.5 | 0.6 | -2.9 | -0.1 | . | .
Cc1c(C#N)c(O)n(C)c(=O)c1N=Nc1ccc(S(N)(=O)=O)cc1 | 0.3 | 4.1 | -3.1 | -3.5 | . | .
O=C(Nc1ccc(Cl)c(Cl)c1)Nc1ccc(N2CCCC2)c(S(=O)(=O)Nc2ccccc2Cl)c1 | 0.0 | 1.5 | -3.8 | -2.0 | . | .
COCCNc1ncnc2c1ncn2[C@H]1CN(Cc2ccc(-c3ccccc3)cc2)C[C@@H](CO)O1 | -0.4 | . | 9.6* | . | 10.8* | -0.9
SMILES | Tb MetRS inh | UCH37 DUB inh | Rin1 Abl inh | ATG4B inhibitor | Rin1-Abl confirm | GFP quench | others
CC(C)(C)[C@H]1C=C(C(=O)N2CCN(Cc3ccccc3)CC2)O[C@@H](OCCCCO)C1 | -0.2 | -2.1 | 15.7* | -1.6 | 3.7 | -0.1
O=C1CC(C(=O)Nc2ccccc2)C2(CCCC2)O1 (stereo not given) | -1.7 | 1.7 | 7.7* | -1.4 | -1.6 | -0.8
CCCCN1C(=O)C(CC(=O)NC2CCCCC2)CC(C(=O)N(CC)CC)=C1C (stereo not given) | -0.9 | . | 1.6 | . | . | .
c1ccc(C(c2ccccn2)c2ccccn2)cc1 | -0.9 | -1.3 | 6.5* | 3.4 | 7.3* | 1.2
C#CCOCCOCCOCCNc1nc(N2CCN(C(=O)CCCCCCCCCCNC(=O)Cn3cc(CCCCCN)nn3)CC2)nc(N2CCN(C(=O)CCCCCCCCCCNC(=O)[C@@H](CCSC)n3cc(CCO)nn3)CC2)n1 | -0.2 | . | 13.9* | -15.8 | 13.5* | 0.3
Cc1ccc(C(=O)N[C@H](C(=O)Nc2cc(Cl)cc(Cl)c2)C(C)C)cc1 | -0.6 | -6.0 | 5.8* | 2.5 | -1.0 | -1.0
CC1(c2nnc(-c3ccncc3)o2)CC(c2ccc(F)cc2)=NO1 (stereo not given) | -0.4 | -1.6 | 42.9* | 0.6 | 41.7* | -0.6 | GFP quench dose=>67.5
COC(=O)Nc1csc2c1NC(=O)CCCC2 | -0.8 | -0.3 | 42.7* | 5.7 | 44.3* | -0.9 | GFP quench dose=>67.5
COc1ccc(CN2CCc3ccc(NC(=O)c4ccncc4)cc3C2)c(F)c1 | 0.1 | . | -4.9 | -1.9 | . | .
COc1ccc(C(=O)COC(=O)CCc2nc3ccccc3[nH]c2=O)cc1Br | -0.3 | -2.6 | -3.1 | -18.8 | . | .
CCOC(=O)N1CCC(Nc2ncnc3c2cnn3-c2ccccc2)CC1 | -0.3 | 2.3 | 9.9* | -13.5 | 1.7 | 0.0
O=C(N/N=C/c1cccc([N+](=O)[O-])c1)c1nc2ccccc2c(=O)[nH]1 | -0.9 | . | 0.0 | 9.9 | . | .
CCOc1ccccc1N(C(=O)c1snc(C(N)=O)c1N)C(C(=O)NCc1ccccc1)c1ccc(O)cc1 (stereo not given) | -0.3 | -29.4 | 14.6* | 0.8 | 26.5* | 1.2 | GFP quench dose=>67.5
C=CCNc1ncnc2c1ncn2[C@H]1CN(Cc2ccc(-c3ccccc3)cc2)C[C@@H](CO)O1 | -0.2 | . | 19.1* | . | 17.1* | -0.3 | GFP quench dose=>67.6
Cc1[nH][nH]c(=O)c1C(c1cc([N+](=O)[O-])ccc1O)c1c(C)[nH][nH]c1=O | 0.9 | 3.3 | 1.1 | 2.7 | . | .
O=C(Nc1ccccc1)C1=C[C@H](c2csc3ccccc23)C[C@H](OCc2ccc(CO)cc2)O1 | -0.3 | 2.6 | -1.4 | -5.9 | . | .
COc1ccc(CNc2ncnc3c2[nH]c2cc(OC)c(OC)cc23)cc1 | -0.2 | -24.9 | 2.1 | -7.3 | . | .
O=C(Nc1ccn([C@H]2CC[C@@H](CO)O2)c(=O)n1)c1ccccc1 | -1.1 | 3.0 | 24.0* | 3.5 | 22.0* | -1.5 | GFP quench dose=>67.5
CC[n+]1c(/C=C/Nc2ccccc2)oc2ccccc21 | -0.6 | 8.9 | -6.7 | 3.9 | . | .
COc1ccc(-c2ccnc3c(C(=O)O)cnn23)cc1 | 1.2 | -125.5 | 9.6* | 1.6 | -3.3 | -1.7
O=C(O)c1ccc(-c2ncc[nH]2)cc1 | 0.2 | -7.0 | 9.3* | -3.2 | 1.1 | 0.0

Screens: PubChem BioAssay, several laboratories
